ChEMBL document CHEMBL4513216, “Probing the Open Global Health Chemical Diversity Library for Multistage-Active Starting Points for Next-Generation Antimalarials” (ACS Infect Dis, 2020)

Assay: Toxicity liver stage against HepG2, at 10uM
Format: cell-based
Set-up: test concentration 10 uM, cell line HepG2-A16-CD81EGFP
Settings: human, HepG2-A16-CD81EGFP cells; read-out: INHIBITION
How it was run: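 Uninfected HepG2-A16-CD81EGFP cells, 3 × 10^3 per well, 1536-well, plated on prespotted compound at 10 μM final, parasite-free screening media added to match infected plates; puromycin 10 μM positive, DMSO 0.5% negative; run in parallel with 48 h PbLuc assay at 37 °C, 5% CO2; viability by CellTiter-Glo luminescence, normalized to controls.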

SMILES | cytotoxicity at 10 µM
O=c1ncn(-c2cccc(F)c2)c2ncccc12 | 4.19%
O=C1NC[C@H]2CN(Cc3ccnc4ccccc34)CCN12 | -3.66%
COc1ccc(-c2noc([C@@H](C)NS(=O)(=O)CC(C)C)c2C(=O)O)cc1 | -5.23%
CN(C)CCNCC1CCOC(C)(C)C1 (stereo not drawn) | -9.35%
CNC(=O)c1nc(COc2c(C)occc2=O)no1 | 3.08%
CC(C)c1nc2oc(C(=O)N3CCOCC3)c(N)c2c2c1CCCC2 | -3.71%
CCc1c(C)sc2c1c(N)nc(=O)n2CCCN(C)C | 2.06%
O=C(NCc1ccc(F)cc1)NCC(O)(c1cccs1)C1CC1 (stereo not drawn) | -1.13%
COC(=O)c1ccc(S(=O)(=O)NCC(O)c2sccc2C)cc1 (stereo not drawn) | 2.16%
Cn1ccc(CN2CCCC23CCNCC3)n1 | 4.86%
CCS(=O)(=O)N1CCOC2(CCCN(c3ncc(F)cn3)C2)C1 (stereo not drawn) | 5.86%
COC[C@]12COC[C@H]1CN(C(=O)C1CCSCC1)C2 | 2.2%
COc1cc(N2CCn3cc(CNc4ccccn4)nc3C2)ncn1 | 13.1%
Cc1csc(CN2CC[C@H]3C[C@@H](c4nc(C)no4)O[C@@H]3C2)n1 | 3.8%
Cc1oncc1C(=O)N1CCCc2c(C#N)nn(C)c2C1 | -134%
CC(C)N(C)CC(=O)Nc1nccn1Cc1ccccc1Cl | 0.0646%
CCn1ccnc1CN1CCCN(C(=O)c2ccc(C#N)cc2)CC1 | -6.96%
CC(O)CCN(C)C(=O)Nc1ccc(Br)cc1 (stereo not drawn) | -2.1%
NC(=O)CNC(c1ccccc1)c1ccc(OC(F)F)cc1 (stereo not drawn) | 58.2%
CC(=O)NCCNC(=O)NCc1ccc(-n2ccc(C(F)(F)F)n2)cc1 | -6%
COC(=O)c1ccc(NC(C)c2ccc3c(c2)NC(=O)CO3)nn1 (stereo not drawn) | -4.75%

SMILES | cytotoxicity at 10 µM
Cc1nnc(CN(C)CC(=O)N2CCCC(C(F)(F)F)C2)n1C (stereo not drawn) | 4.49%
CC(Cc1c(F)cccc1F)NC(=O)CSCC(N)=O (stereo not drawn) | -6.37%
O=C(NCc1ccccc1CO)Nc1ccc2c(c1)CCO2 | 11.4%
CCN1CCN(C(C)CNC(=O)Nc2nnc(C(C)C)s2)CC1 (stereo not drawn) | 1.06%
Cc1ccccc1-n1cnnc1SCCOCC1CCCO1 (stereo not drawn) | -3.73%
NCC1(c2cccc(C(F)(F)F)c2)CCCC1 | -5.7%
Cc1cnn(CC2CN(CCCS(C)(=O)=O)CCO2)c1 (stereo not drawn) | -2.45%
CC(C)(C)c1nnc(CNc2c(F)cccc2-n2cccn2)o1 | -8.25%
N#CCCCOc1cccnc1NC(=O)CCC1CCCC1 | -2.08%
CCc1nc(CN(C)C(=O)NC(C)c2cccc(NC(C)=O)c2)cs1 (stereo not drawn) | -4.85%
COc1ccc(Nc2cc(C)nc(C)n2)cc1N1CCCC1=O | -2.19%
COc1cccc(F)c1C(C)NC(=O)NCCc1ccc(C)nc1 (stereo not drawn) | -2.13%
Cc1cc(C(=O)NC2(C#N)CCSCC2)n(C)n1 | 22.1%
CCOCc1ccccc1CNc1ccc2nncn2n1 | 0.84%
O=C(c1cccc2[nH]ccc12)N1CCC2(CCOC2)C1 (stereo not drawn) | -151%
Cn1cc(S(=O)(=O)Nc2c(F)cccc2N2CCCC2)cn1 | -4.24%
CCc1n[nH]c(C2CN(Cc3ncc(CC)o3)CCO2)n1 (stereo not drawn) | -9.79%
CCn1cnnc1CNC(=O)C1CCCN(Cc2cccc(F)c2)C1 (stereo not drawn) | 3.5%
Cc1c(Cl)ccc2ccc(NC(CO)CO)nc12 | -7.78%
Cc1ccc(Cl)c2ccc(NC(CO)CO)nc12 | -12.1%
COc1c(CNCCC(=O)Nc2cccc(C)n2)c(C(C)C)nn1C | -1.17%

SMILES | cytotoxicity at 10 µM
O=C(CNc1ccc(OC2CCOC2)cc1)NCc1ccco1 (stereo not drawn) | 5.03%
Cc1c(C(=O)NCCCS(C)(=O)=O)cccc1-c1ccccn1 | 4.83%
CC(NC(=O)NCc1cccnc1N(C)C)c1ccc(F)cc1 (stereo not drawn) | -1.19%
CS(=O)(=O)N1CCC(Nc2ccc(C#N)c(C(F)(F)F)c2)CC1 | 6.85%
CN(CCn1cccn1)S(=O)(=O)c1cccc(Cl)c1C#N | 3.45%
CCN(CC(=O)NC)C(=O)Cc1nc(-c2ccco2)oc1C | 22.8%
O=C(c1cccc(-c2ncc[nH]2)c1)N1CC[C@H](CO)[C@@H](O)C1 | -0.462%
COc1ccc2[nH]nc(CN3CCC(C(C)N4CCCC4)CC3)c2c1 (stereo not drawn) | -4.13%
Cc1nc(N2CCC(C(O)c3nccn3C)CC2)c2cccnc2n1 (stereo not drawn) | 1.46%
O=C(NCCc1ccncc1)c1ccc(N2CCOCC2)cc1 | -5.08%
CC(O)CN1CCc2[nH]nc(C(c3ccccc3)c3ccccc3)c2C1 (stereo not drawn) | -0.481%
CN(C)S(=O)(=O)N1CCN(CC2CCOc3ccccc3C2)CC1 (stereo not drawn) | -0.529%
COc1ccc(F)cc1-c1nc2c([nH]1)c(C1CC1)nn2C | -2.18%
OC1(CNCCc2nc3c(s2)CCCC3)CNCCOC1 (stereo not drawn) | 17.4%
CCc1nc(C2CCCN2CC(=O)Nc2nnc(C)s2)no1 (stereo not drawn) | -1.73%
COC(=O)c1cccn1C1CCN(C(=O)c2ccc(C)[nH]c2=O)CC1 | -3.78%
CNC(=O)c1ccc(C(=O)N2CCCC(n3nc(C)cc3C)C2)cn1 (stereo not drawn) | -5.61%
NC(=O)C1CCN(C(=O)c2cccn2Cc2cccs2)CC1 | -4.08%
CC(=O)NCc1ccc(C(=O)N2CCCC2c2cnn(C)c2)cc1 (stereo not drawn) | -13.5%
COc1ccc(CCNC(=O)N2CCCC(c3nncn3C)C2)cc1 (stereo not drawn) | -3.92%
CCCc1n[nH]c(C2CN(C(=O)c3cccc4cn[nH]c34)CCO2)n1 (stereo not drawn) | -4.81%

SMILES | cytotoxicity at 10 µM
CCOc1cc(C(=O)N2CCCC(n3nc(C)nc3C)C2)ccn1 (stereo not drawn) | -5.99%
Cc1ccc(C(=O)N(C)Cc2ccc3c(c2)OCCO3)c(=O)[nH]1 | -9.24%
CN1CCCC1CNC(=O)CCOc1ccc(Cl)cc1 (stereo not drawn) | -4.31%
CCC(O)CN1CCN(C(=O)c2ccc(Cn3cccc3)cc2)CC1 (stereo not drawn) | -6.54%
CCn1cc(NC(=O)Nc2ccc3c(c2)OCCO3)cn1 | -1.04%
Clc1ccccc1Cn1cc(CNC2CCc3ncnn3C2)cn1 (stereo not drawn) | 1.91%
CC(NC(=O)NCCc1ccc(Cl)s1)c1ccccn1 (stereo not drawn) | -3.07%
CCc1n[nH]c(C2CN(C(=O)c3ccc4c(c3)CCC4)CCO2)n1 (stereo not drawn) | -13.1%
Cc1cnn(CC2CN(CCCc3nc4ccccc4o3)CCO2)c1 (stereo not drawn) | -2.45%
O=C(NCCn1nc2ccccn2c1=O)c1cc(C2CC2)[nH]n1 | 0.763%
CCN(Cc1ccc2c(c1)OCO2)C(=O)NC(C)Cn1cccn1 (stereo not drawn) | -2.5%
Cn1cnnc1C1CCCN(C(=O)NCc2ccc3c(c2)OCO3)C1 (stereo not drawn) | -1.9%
Cc1cc(CN(C)C(=O)C2CCS(=O)(=O)C2)no1 (stereo not drawn) | 0.746%
Cc1nc(-c2cc(C(=O)NCCN3CCOCC3)c3ccccn23)cs1 | 3.59%
COC[C@@H]1CCC[C@]12CN(Cc1cccc(C)n1)CCO2 | 5.53%
COc1ccccc1OCCNCc1c(C)nn(C)c1N(C)C | -2.9%
COCC(=O)N1C[C@@H]2CCCO[C@@H]2[C@H](N(C)Cc2ccco2)C1 | -0.704%
Cc1n[nH]cc1CNCC1(c2cccc(F)c2)CCOCC1 | 6.48%
O=S(=O)(C1CC1)N1CCC2(CCN(Cc3nccs3)CC2)CC1 | 7.67%
CN(C)C(=O)COC[C@H]1CC[C@@H]2[C@@H](CCN2Cc2ccco2)O1 | -160%
